Many of the other results were omitted from the sample, so hits are more common in it than they were.
HCT116 bCat-KO: primary screen for growth suppressors in beta-catenin knockout HCT116 cells (colon tumor, human). viability, % at 10 µM. HCT116 beta-catenin knockout viability, CellTiter-Glo, 60 h; active compounds read low. 1.5% of 140,000 active. AID 818, 2007;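 active = viability at or under a set limit, the compound median less 4 SD, cut at about 6% in these data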
HUVEC inhibit: inhibitors of HUVEC proliferation, primary screen, cell-based, 384-well; viability, % at 10 µM (by protocol); CellTiter-Glo luminescence, 72 h; active compounds read low; 1.1% of 86,000 active;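 active = viability at or below 30%; inactive = viability above 30%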
H69AR inhibit: proliferation blockers of H69AR lung cancer cells, primary screen, cell-based, human, 86K library; H69AR lung tumor viability, ATP luminescence, 72 h; active compounds read low; viability, % at 10 µM; 6% of 85,000 active;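 active = viability at or below 40%; inactive = viability above 40%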;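 also: multidrug resistant small cell line overexpressing MRP-1 efflux transporter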
Lung fibro prol: antiproliferative effect on LL 47 fibroblasts – human, LL 47 cells, CellTiter-Glo luminescence, primary screen; LL 47 human lung fibroblast viability, ATP luminescence; active compounds read low; viability, % at 10 µM; 1.1% of 85,000 active; AID 719, 2007;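 active = viability at or below 50% in the single dose screen; inactive = viability above 50%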;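 also: compound exposure lasted 72 h before the ATP readout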
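Test system: LL 47 human lung fibroblasts; Quantity: 1,150 cells/well; Buffer or medium: IMEM plus 15% FBS; Dosing: tenfold compound dosing solution, DMSO at 0.1%; Timing: overnight cell rest, 72 h compound treatment at 37 °C; Detection: ATP-based CellTiter-Glo luminescent readout; Read-out basis: viability percentage against median untreated-cell control; Controls: cell-only wells, no compound.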
PTEN del growth: growth suppression of PTEN-null HCT116, primary screen, cell-based, CellTiter-Glo. 1.2% of 140,000 active. viability, % at 10 µM. HCT116 PTEN-null viability, 60 h; active compounds read low;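 active = viability at or below a set limit, 4 SD under the median of all tested compounds, cut at about 3.7% in these data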;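 also: PTEN knockout HCT116 line with beta catenin targeted HCT116 as companion control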
Of the large screens only hits and unclear results are named; the others gave an inactive call.

COc1ccc(/C=N/NC(=O)COc2ccc(Cl)cc2Cl)cc1Cn1nc(C)cc1C	none (no result: HUVEC inhibit, H69AR inhibit, Lung fibro prol)
Cc1ccc(CNc2ccc(S(=O)(=O)N3CCOCC3)cc2[N+](=O)[O-])cc1	none (no result: HUVEC inhibit, H69AR inhibit, Lung fibro prol)
C=CCn1c(=O)[nH]c2cc(C(=O)N3CCN(c4ccc(C(C)=O)cc4)CC3)ccc2c1=O	none
Cc1onc(C(=O)N2C(C)CCCC2C)c1[N+](=O)[O-] (centres undefined)	none (no result: HUVEC inhibit, H69AR inhibit, Lung fibro prol)
Cc1ccc(-n2nc(C)c(C3C(C#N)=C(N)OC4=C3C(=O)CC(C)(C)C4)c2Cl)cc1 (centres undefined)	H69AR inhibit 24 (no result: HCT116 bCat-KO, PTEN del growth)
Cc1oc2c(C)c(O)ccc2c(=O)c1-c1ccc2ccccc2n1	none (no result: HUVEC inhibit, H69AR inhibit, Lung fibro prol)
O=C(Cc1cccs1)OCC(=O)c1ccco1	none
CCOC(=O)c1ccc(NC(=O)COC(=O)c2cccc(Oc3ccccc3)c2)cc1	none (no result: HUVEC inhibit, H69AR inhibit, Lung fibro prol)
COC(=O)C1=C(C)N(CCCC(=O)O)C(=O)NC1c1cccs1 (centres undefined)	HCT116 bCat-KO 0.4, PTEN del growth 0.5 (no result: HUVEC inhibit, H69AR inhibit, Lung fibro prol)
COc1ccc(OC)c(C2CC(=O)c3c([nH]c(C(=O)OC(C)C)c3C)C2)c1 (centres undefined)	H69AR inhibit 28
Cc1cc2c(N3CCCCC3C)ncnc2s1 (centres undefined)	H69AR inhibit 36.8
COc1ccc(C(=O)N/C(=C/c2cccs2)c2nc3ccccc3[nH]2)cc1OC	none (no result: HUVEC inhibit, H69AR inhibit, Lung fibro prol)
Cc1ccccc1C(=O)NNC(=O)CSc1nnc(-c2ccncc2)n1-c1ccccc1	none (no result: HUVEC inhibit, H69AR inhibit, Lung fibro prol)
O=[N+]([O-])c1ccc(/C=N/NC(=S)Nc2ccccc2)o1	none (no result: HUVEC inhibit, H69AR inhibit, Lung fibro prol)
COc1ccc(N2C(=O)CC(Sc3nc(C)c4c(n3)CCCC4)C2=O)cc1 (centres undefined)	H69AR inhibit 25
CC(=O)Nc1ccc(S(=O)(=O)N2CCCc3ccccc32)cc1	H69AR inhibit 13
CCCCC(=O)Nc1cccc(-c2nnc(-c3ccccc3)o2)c1	none
COc1ccccc1NCCC(=O)OCC(=O)NC1CCCCCC1	none (no result: HUVEC inhibit, H69AR inhibit, Lung fibro prol)
Cc1cc(C)n(-c2nc(NCc3cccnc3)c3c4c(sc3n2)COC(C)(C)C4)n1	HCT116 bCat-KO 4.5
O=c1oc2ccccc2cc1-c1nnc(-c2cccc(Br)c2)o1	H69AR inhibit 38 (no result: HCT116 bCat-KO, PTEN del growth)
C=CCn1c(=O)[nH]c2cc(C(=O)N3CCN(c4cc(C)ccc4C)CC3)ccc2c1=O	H69AR inhibit 25
O=C(CSc1nnc(SCc2ccc(Cl)cc2)s1)c1ccc2c(c1)OCO2	none (no result: HUVEC inhibit, H69AR inhibit, Lung fibro prol)
CC(C)(C)c1ccc(C(=O)N2CCN(CCNC(=O)C(=O)NCc3ccccc3)CC2)cc1	none (no result: HUVEC inhibit, H69AR inhibit, Lung fibro prol)
COC1(OC)N=C(N)C2(C#N)C(c3ccc(F)cc3)C12C#N (centres undefined)	none
COc1ccc2nc(N=Nc3c(O)ccc4ccccc34)sc2c1	HCT116 bCat-KO 5.3 (no result: HUVEC inhibit, H69AR inhibit, Lung fibro prol)
CC(=O)c1c(N2CCN(Cc3ccccc3)CC2)[nH]c(-c2ccccc2)nc1=S	H69AR inhibit 4.6
CCC(C)c1ccccc1NC(=O)COC(=O)c1ccc2c(c1)S(=O)(=O)c1ccccc1C2=O (centres undefined)	none (no result: HUVEC inhibit, H69AR inhibit, Lung fibro prol)
Clc1cc(Cl)cc(Nc2ncn[nH]2)c1	none (no result: HUVEC inhibit, H69AR inhibit, Lung fibro prol)
O=C(c1ccccc1)c1cnc(Nc2ccccc2Cl)s1	none (no result: HUVEC inhibit, H69AR inhibit, Lung fibro prol)
CCOC(=O)N1CCC(NC(=O)c2ccc3c(c2)N(Cc2ccc(F)cc2)CCS3)CC1	H69AR inhibit 24
O=C(c1nnc(Cc2ccc(Cl)cc2)o1)N1CCc2ccccc2C1	HCT116 bCat-KO 1.1, PTEN del growth 0.6
CCC1CCCCN1c1nc(-c2cccc(OC)c2O)nc2ccccc12 (centres undefined)	none
COc1ccc(-c2onc(C)c2-c2ccccc2)c(O)c1	H69AR inhibit 31
COc1ccc(OC)c(NC(=O)C2CCCN(S(=O)(=O)c3cccc4nsnc34)C2)c1 (centres undefined)	H69AR inhibit 40
O=C(CCC1CCCC1)N1CCN(C2CCCC2)CC1	none
CCn1ccc(C(=O)Nc2c(C)nn(Cc3c(F)c(F)c(F)c(F)c3F)c2C)n1	none (no result: HUVEC inhibit, H69AR inhibit, Lung fibro prol)
Cc1nc2ccccc2c2c1C(=O)N(C(C)C)C2=O	none
Cc1ccc2nc3c(cc2c1)c(NC(=O)c1ccccn1)nn3CC(C)C	none
CCN1CCN(CCCOc2ccc(-c3ccccc3)cc2)CC1	HCT116 bCat-KO 1.8, H69AR inhibit 19, PTEN del growth 2.0
COCCCN(C(=S)Nc1cccc(Cl)c1)C(C)c1ccncc1 (centres undefined)	none (no result: HUVEC inhibit, H69AR inhibit, Lung fibro prol)
Fc1ccc(Cn2c(-c3cscn3)nc3ccccc32)c(Cl)c1	none
FC(F)C(F)(F)C(F)(F)C(F)(F)c1cc(-c2ccccc2)n[nH]1	HUVEC inhibit 14, H69AR inhibit 30
Cn1c(=O)c2c(SCC(=O)NCC3CCCO3)nc(-c3cccs3)nc2n(C)c1=O (centres undefined)	H69AR inhibit 29 (no result: HCT116 bCat-KO, PTEN del growth)
CCn1c(SCC(=O)N2CCCc3ccccc32)nnc1-c1c[nH]c2ccccc12	H69AR inhibit 23
Cc1ccc(C(=O)Nc2ncnc3sc4c(c23)CCCCC4)cc1	H69AR inhibit 31
COc1ccc(Nc2nc(N3CCCCC3)nc(N3CCCCC3)n2)c(OC)c1	none (no result: HCT116 bCat-KO, PTEN del growth)
O=C(CN1CCN(S(=O)(=O)c2ccc(F)cc2)CC1)Nc1ccc(Cl)c(C(F)(F)F)c1	H69AR inhibit 9.0
CCC(=O)Nc1cc(-c2nn(C)c(=O)c3ccccc23)ccc1OC	none (no result: HUVEC inhibit, H69AR inhibit, Lung fibro prol)
c1ccc(-c2cccc(-c3ccccn3)n2)nc1	HUVEC inhibit 10, H69AR inhibit 8.8, Lung fibro prol 29
CCOc1ccc(Cl)cc1S(=O)(=O)n1cnc2cc(C)c(C)cc21	none
COc1cc(C)c(Cl)cc1S(=O)(=O)n1cnc2ccccc21	H69AR inhibit 39.9
Cc1cc(NC(=O)c2c(F)cccc2Cl)n(-c2nc3ccccc3[nH]2)n1	H69AR inhibit 28
CCn1nc(C)c(/C=N/NC(=S)Nc2ccc(Cl)cc2Cl)c1C	PTEN del growth 3.8 (no result: HUVEC inhibit, H69AR inhibit, Lung fibro prol)
O=c1c2c(nc3c(-c4cccc(Br)c4)c[nH]n13)CCCC2	H69AR inhibit 20
Cc1cc(C(=O)CSc2nnc(Nc3ccccc3F)s2)c(C)n1CC1CCCO1 (centres undefined)	none
O=c1c2ccccc2nc(SCc2ccccc2)n1Cc1ccco1	none
CCOC(=O)C1CCN(c2nc(-c3ccccc3)nc3c2oc2ccccc23)CC1	none
COc1ccc(-c2cn3c(C)c(C(=O)NCc4ccc5c(c4)OCO5)sc3n2)cc1	none (no result: HCT116 bCat-KO, PTEN del growth)
Cc1oc2c(C)c3oc(=O)c4c(c3cc2c1C)CCCC4	H69AR inhibit 14 (no result: Lung fibro prol)
c1ccc(-c2nc3nonc3nc2-c2ccccc2)cc1	HCT116 bCat-KO 2.3, H69AR inhibit 1.9, Lung fibro prol 17, PTEN del growth 2.4
CCCN(CCC)S(=O)(=O)c1ccc(C(=O)Nc2nnc(-c3cccc(OC)c3)o2)cc1	HUVEC inhibit 1.7, H69AR inhibit 16, Lung fibro prol 12

Compound activity from PubChem.
